According to ChEMBL document CHEMBL3244334, “Synthesis of pyridinium analogues of acetylcholine and their interactions with intestinal muscarinic receptors” (J Med Chem, 1979):
Calls of active or inactive are those of the source. The rule behind the calls is not given here.

What was measured:
[1] = molecular target: Acetylcholinesterase (Electrophorus electricus) (UniProt O42275); experiment: Inhibition of electric eel acetylcholinesterase using acetylcholine as substrate at 3 x 10^-5 M relative to control
Chain of Acetylcholinesterase (Electrophorus electricus) (O42275 24-633 limits assumed): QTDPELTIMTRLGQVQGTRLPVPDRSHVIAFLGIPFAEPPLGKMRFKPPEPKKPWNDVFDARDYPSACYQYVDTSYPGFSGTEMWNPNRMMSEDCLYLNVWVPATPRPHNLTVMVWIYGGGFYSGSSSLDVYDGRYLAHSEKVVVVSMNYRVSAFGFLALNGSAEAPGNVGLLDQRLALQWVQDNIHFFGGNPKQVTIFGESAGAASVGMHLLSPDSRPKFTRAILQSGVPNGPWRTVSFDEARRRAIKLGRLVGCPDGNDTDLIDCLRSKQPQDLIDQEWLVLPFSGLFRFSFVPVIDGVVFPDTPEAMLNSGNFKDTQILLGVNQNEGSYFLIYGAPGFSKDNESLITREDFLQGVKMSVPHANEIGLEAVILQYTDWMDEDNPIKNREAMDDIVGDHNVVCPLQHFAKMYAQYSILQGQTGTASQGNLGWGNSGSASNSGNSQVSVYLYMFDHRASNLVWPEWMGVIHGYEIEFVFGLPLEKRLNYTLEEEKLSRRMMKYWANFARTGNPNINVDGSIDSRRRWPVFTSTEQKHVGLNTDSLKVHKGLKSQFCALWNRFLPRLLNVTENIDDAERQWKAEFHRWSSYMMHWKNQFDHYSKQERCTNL
Procedure, shortened: (§1)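 Electric eel AChE; substrate 1 mM ACh. Inhibition taken as the lowered rate of ACh decomposition, measured by pH-stat titration. Six experiments per value, reported as means ± SD.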

[2] = molecular target: Acetylcholinesterase (Electrophorus electricus) (UniProt O42275); experiment: Inhibition of electric eel acetylcholinesterase using acetylcholine as substrate at 10^-3 M relative to control; procedure, shortened: as §1
Cavia porcellus [3] = species: Cavia porcellus; experiment: Agonist activity at muscarinic acetylcholine receptor in guinea pig ileum assessed as longitudinal muscle contraction at 3 x 10^-5 M in presence of 10 uM competitive nicotinic antagonist hexamethonium chloride relative to control; assay type: tissue-based
Cavia porcellus [4] = species: Cavia porcellus; experiment: Agonist activity at muscarinic acetylcholine receptor in guinea pig ileum assessed as longitudinal muscle contraction at 10^-3 M in presence of 10 uM competitive nicotinic antagonist hexamethonium chloride relative to control; assay type: tissue-based
[5] = Toxicity in NMRI mouse; assay type: organism-based; conditions: in vivo
[6] = (§2) Competitive antagonist activity at muscarinic acetylcholine receptor in guinea pig ileum assessed as inhibition of acetyl-beta-methylcholine-induced longitudinal muscle contraction administered 10 mins prior to acetyl-beta-methylcholine induction measured every 20 mins in presence of 10 uM competitive nicotinic antagonist hexamethonium chloride; assay type: tissue-based; conditions: Cavia porcellus, read-out: pA2 (converted)
Procedure, shortened: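 Ileal muscle was pretreated for 10 min with a single antagonist dose, then a cumulative acetyl-β-methylcholine concentration-response curve was run, with 10 μM hexamethonium chloride in the bath. Lachesine was the reference antagonist, run the same way. Rightward shift of the log concentration-response curves and any change in shape or maximum were assessed. Values are means ± SD.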

[7] = as §2, with “1-(2-acetoxyethyl)pyridinium iodide-induced” for “acetyl-beta-methylcholine-induced”, “1-(2-acetoxyethyl)pyridinium iodide” for “acetyl-beta-methylcholine”; assay type: tissue-based; conditions: Cavia porcellus, read-out: pA2 (converted)
Procedure, shortened: (§3)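 Ileal muscle in 10 μM hexamethonium chloride. Tissue conditioned with a single antagonist dose for 10 min before cumulative dose-response curves to the pyridinium agonist. Points are means of equipotent agonist concentrations giving standard responses, from 6–8 experiments.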

Cavia porcellus [8] = experiment: Non-competitive antagonist activity at muscarinic acetylcholine receptor in guinea pig ileum assessed as inhibition of 1-(2-acetoxyethyl)pyridinium iodide-induced longitudinal muscle contraction at 0.1 uM administered 10 mins prior to 1-(2-acetoxyethyl)pyridinium iodide induction measured every 20 mins in presence of 10 uM competitive nicotinic antagonist hexamethonium chloride; assay type: tissue-based; procedure, shortened: as §3
[9] = molecular target: Acetylcholinesterase (Electrophorus electricus) (UniProt O42275); experiment: Inhibition of electric eel acetylcholinesterase using acetylcholine as substrate at 10^-5 M relative to control; procedure, shortened: as §1
[10] = molecular target: Acetylcholinesterase (Electrophorus electricus) (UniProt O42275); experiment: Inhibition of electric eel acetylcholinesterase using acetylcholine as substrate at 3 x 10^-4 M relative to control; procedure, shortened: as §1
Cavia porcellus [11] = species: Cavia porcellus; experiment: Agonist activity at muscarinic acetylcholine receptor in guinea pig ileum assessed as longitudinal muscle contraction at 10^-5 M in presence of 10 uM competitive nicotinic antagonist hexamethonium chloride relative to control; assay type: tissue-based
Cavia porcellus [12] = species: Cavia porcellus; experiment: Agonist activity at muscarinic acetylcholine receptor in guinea pig ileum assessed as longitudinal muscle contraction at 3 x 10^-4 M in presence of 10 uM competitive nicotinic antagonist hexamethonium chloride relative to control; assay type: tissue-based
Cavia porcellus [13] = species: Cavia porcellus; experiment: Agonist activity at muscarinic acetylcholine receptor in guinea pig ileum assessed as longitudinal muscle contraction at 10^-6 M in presence of 10 uM competitive nicotinic antagonist hexamethonium chloride relative to control; assay type: tissue-based
Cavia porcellus [14] = species: Cavia porcellus; experiment: Agonist activity at muscarinic acetylcholine receptor in guinea pig ileum assessed as longitudinal muscle contraction at 10^-4 in presence of 10 uM competitive nicotinic antagonist hexamethonium chloride relative to control; assay type: tissue-based
Cavia porcellus [15] = species: Cavia porcellus; experiment: Agonist activity at muscarinic acetylcholine receptor in guinea pig ileum assessed as longitudinal muscle contraction measured every 20 mins in presence of 10 uM competitive nicotinic antagonist hexamethonium chloride; assay type: tissue-based
Procedure, shortened: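 Isolated ileal muscle in a bath with 10 μM hexamethonium chloride to block ganglionic stimulation. Cumulative concentration-response curves to the test agonist and to acetyl-β-methylcholine (reference agonist) were built alternately on one preparation every 20 min. pD₂ was derived from the curves, n = 15 per drug, means ± SD.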

Cavia porcellus [16] = species: Cavia porcellus; experiment: Agonist activity at muscarinic acetylcholine receptor in guinea pig ileum assessed as longitudinal muscle contraction measured every 20 mins in absence of 10 uM competitive nicotinic antagonist hexamethonium chloride; assay type: tissue-based
Procedure, shortened: (§4)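 Isolated ileal muscle, cumulative agonist dose-response curves built every 20 min, read as contraction. pD2 derived; n = 15. Hexamethonium either left out of the bath or raised from 10 to 100 μM.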

Cavia porcellus [17] = species: Cavia porcellus; experiment: Agonist activity at muscarinic acetylcholine receptor in guinea pig ileum assessed as longitudinal muscle contraction measured every 20 mins in presence of 100 uM competitive nicotinic antagonist hexamethonium chloride; assay type: tissue-based; procedure, shortened: as §4
Cavia porcellus [18] = species: Cavia porcellus; experiment: Agonist activity at muscarinic acetylcholine receptor in guinea pig ileum assessed as longitudinal muscle contraction measured every 20 mins in presence of 0.05 uM physostigmine; assay type: tissue-based
[19] = molecular target: Acetylcholinesterase (Electrophorus electricus) (UniProt O42275); conditions: 10^-6 M

| SMILES | LD50 [5] | Kb [6] | Kb [7] | pD2 (Cavia porcellus [15]) | Activity (Cavia porcellus [16]) | Activity (Cavia porcellus [17]) | Activity (Cavia porcellus [18]) | also measured |
| --- | --- | --- | --- | --- | --- | --- | --- | --- |
| CC(=O)OCC[n+]1ccc(C)cc1.[Br-] | 2000 µmol/kg | 372 µM |  |  |  |  |  | inhibition [1]: 42.5%; inhibition [2]: 77.4%; %max (Cavia porcellus [3]): 0%; %max (Cavia porcellus [4]): 0% |
| CC[N+](C)(C)CCOC(=O)C(O)(c1ccccc1)c1ccccc1 [LACHESINE CHLORIDE] |  | 0.0024 µM | 0.00219 µM |  |  |  |  | inhibition (Cavia porcellus [8]): Active |
| CC(=O)OCC[n+]1ccc(C(C)(C)C)cc1.[Br-] | 2000 µmol/kg | 37.2 µM | 30.2 µM |  |  |  |  | inhibition [9]: 32.3%; inhibition [10]: 66.2%; %max (Cavia porcellus [11]): 0%; %max (Cavia porcellus [12]): 0% |
| CC(=O)OCC[n+]1ccccc1 |  |  |  | 4.62 | Active | Active | Active | %max (Cavia porcellus [13]): 0%; %max (Cavia porcellus [14]): 89%; inhibition [19]: 23.9% |
| CC(=O)OC(C)C[N+](C)(C)C (configuration not stated) |  |  |  | 7.02 | Active | Active | Active |  |
